Results as given in ChEMBL document CHEMBL1140421, “Kynurenamines as neural nitric oxide synthase inhibitors” (J Med Chem, 2005).

Tests used:
[1] = biological target: Nitric oxide synthase 1 (Rattus norvegicus) (UniProt P29476); assay: Percentage inhibition of rat striatal neural nitric oxide synthase (nNOS) activity at 1 mM by quantifying L-[3H]citrulline production
Outline: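 Striatal homogenate was made in pH 7.6 Tris buffer with DTT and protease inhibitors, then spun 1000g for 5 min. Supernatant was incubated with 25 mM Tris, 1 mM DTT, 30 μM H4-biopterin, 10 μM FAD, 0.1 mM CaCl2, 10 μM L-arginine plus 50 nM L-[3H]-arginine, 0.75 mM NADPH and compound at 1 mM final in DMSO, 37 °C, 30 min. L-[3H]-citrulline separated on Dowex-50W and counted. NADPH-free blank subtracted. Three experiments in triplicate.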

[2] = biological target: Kynurenine 3-monooxygenase (Rattus norvegicus) (UniProt O88867); assay: Percent activity of rat striatal kynurenine 3-hydroxylase (KYN3OH) activity at 1 mM by quantifying 3-hydroxykynurenine production
Chain of Kynurenine 3-monooxygenase (Rattus norvegicus) (O88867 whole entry, looked up): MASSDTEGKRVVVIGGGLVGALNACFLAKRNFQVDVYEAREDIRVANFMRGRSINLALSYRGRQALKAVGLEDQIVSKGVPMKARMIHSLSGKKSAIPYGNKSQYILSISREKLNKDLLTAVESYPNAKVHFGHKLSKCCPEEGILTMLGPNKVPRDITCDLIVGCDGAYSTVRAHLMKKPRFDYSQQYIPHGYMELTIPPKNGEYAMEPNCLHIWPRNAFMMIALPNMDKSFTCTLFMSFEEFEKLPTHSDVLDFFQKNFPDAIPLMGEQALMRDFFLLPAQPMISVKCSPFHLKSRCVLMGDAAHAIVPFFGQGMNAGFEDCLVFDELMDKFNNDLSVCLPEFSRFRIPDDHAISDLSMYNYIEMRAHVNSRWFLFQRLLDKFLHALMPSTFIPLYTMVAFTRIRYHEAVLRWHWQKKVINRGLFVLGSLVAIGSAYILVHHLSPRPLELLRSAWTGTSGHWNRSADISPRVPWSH

Chain of Nitric oxide synthase 1 (Rattus norvegicus) (P29476 whole entry): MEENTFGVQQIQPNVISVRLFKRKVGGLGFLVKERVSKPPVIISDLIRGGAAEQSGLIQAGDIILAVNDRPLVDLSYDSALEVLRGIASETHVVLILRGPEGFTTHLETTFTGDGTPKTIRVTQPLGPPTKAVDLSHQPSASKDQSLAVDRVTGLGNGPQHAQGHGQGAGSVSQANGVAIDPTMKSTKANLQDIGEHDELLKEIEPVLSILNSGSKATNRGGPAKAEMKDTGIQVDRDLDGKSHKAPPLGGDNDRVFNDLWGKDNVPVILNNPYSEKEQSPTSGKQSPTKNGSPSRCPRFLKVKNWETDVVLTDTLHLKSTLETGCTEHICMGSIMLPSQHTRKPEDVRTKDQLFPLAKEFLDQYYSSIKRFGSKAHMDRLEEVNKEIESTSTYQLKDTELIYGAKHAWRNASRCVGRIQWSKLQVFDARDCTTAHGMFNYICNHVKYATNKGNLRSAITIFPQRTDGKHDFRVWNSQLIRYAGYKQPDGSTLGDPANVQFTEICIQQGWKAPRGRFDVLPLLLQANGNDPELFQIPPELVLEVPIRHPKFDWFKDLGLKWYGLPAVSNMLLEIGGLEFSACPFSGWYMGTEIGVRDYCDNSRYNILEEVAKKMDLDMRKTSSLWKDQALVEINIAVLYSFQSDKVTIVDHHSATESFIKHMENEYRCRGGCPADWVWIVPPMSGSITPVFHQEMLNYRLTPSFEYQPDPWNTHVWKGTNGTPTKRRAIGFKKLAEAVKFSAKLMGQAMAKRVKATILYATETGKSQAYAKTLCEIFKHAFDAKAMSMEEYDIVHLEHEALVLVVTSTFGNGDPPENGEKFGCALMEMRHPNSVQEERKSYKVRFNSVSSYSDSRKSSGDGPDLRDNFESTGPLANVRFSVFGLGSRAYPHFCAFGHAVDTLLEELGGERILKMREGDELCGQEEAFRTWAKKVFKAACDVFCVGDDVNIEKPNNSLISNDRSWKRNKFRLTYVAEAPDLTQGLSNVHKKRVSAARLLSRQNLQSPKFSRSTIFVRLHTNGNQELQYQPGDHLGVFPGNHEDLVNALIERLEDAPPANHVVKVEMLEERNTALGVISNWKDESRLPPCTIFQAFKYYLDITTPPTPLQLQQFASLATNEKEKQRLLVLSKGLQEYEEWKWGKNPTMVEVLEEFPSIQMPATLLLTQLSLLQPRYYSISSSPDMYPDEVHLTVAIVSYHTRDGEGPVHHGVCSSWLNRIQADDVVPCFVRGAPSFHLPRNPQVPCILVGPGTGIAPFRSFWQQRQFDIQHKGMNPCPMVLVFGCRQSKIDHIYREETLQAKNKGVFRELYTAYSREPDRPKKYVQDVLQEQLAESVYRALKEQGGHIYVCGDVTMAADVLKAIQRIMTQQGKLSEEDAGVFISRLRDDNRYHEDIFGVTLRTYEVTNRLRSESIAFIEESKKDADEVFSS

SMILES | inhibition [1] [%] | % activity [2] [%]
COc1ccc(N)c(C(=O)CCNC(=O)C2CCCC2)c1 | 45 | 96.3
CC(=O)NCCC(=O)c1cc(Cl)ccc1N | 31.7 | –
Nc1ccc(Cl)cc1C(=O)CCNC(=O)C1CC1 | 23.3 | –
COc1ccc(N)c(C(=O)CCNC(=O)C2CC2)c1 | 40.4 | 99.9
COc1ccc(N)c(C(=O)CCNC(=O)C2CCCCC2)c1 | 48.2 | 99.6
CCCCC(=O)NCCC(=O)c1cc(OC)ccc1N | 39.6 | 97.2
COc1ccc(N)c(C(=O)CCNC(C)=O)c1 | 65.4 | 102
COc1ccc(N)c(C(=O)CCNC(=O)c2ccccc2)c1 | 46.5 | 97.2
COc1ccc(N)c(C(=O)CCNC(=O)C2CCC2)c1 | 33.7 | 92.2
CCC(=O)NCCC(=O)c1cc(OC)ccc1N | 50.9 | 99.4
CCCC(=O)NCCC(=O)c1cc(OC)ccc1N | 42.8 | –
Nc1ccc(Cl)cc1C(=O)CCNC(=O)c1ccccc1 | 21.7 | –
